Starred links: 1 amine or outer side, 2 acyl side, 3 side chain; linkers in the order of their positions; H or OH if unused. Positions of bridges follow the written chain, without caps; N, C: chain ends. Non-standard residues stand in square brackets, D forms with d. Residues, ends and D or L forms follow the SMILES beside them. X2 = O=C(CC1(S[*:2])CCCCC1)[*:1]
Experiments:
Rattus norvegicus [1] = organism: Rattus norvegicus; experiment: In vitro anti-oxytocic potency was evaluated in the presence of 0.5 mM of Mg2+; assay type: functional; details: read-out: pA2 (converted)
Procedure, shortened: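 Isolated rat uterus in medium containing 0.5 mM Mg2+. USP posterior pituitary reference standard used as agonist. In vitro pA2 values were derived as in Bankowski et al.; means ± SE.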

Rattus norvegicus [2] = organism: Rattus norvegicus; experiment: In vitro anti-oxytocic potency was evaluated in the absence of Mg2+; assay type: functional; details: read-out: pA2 (converted)
Procedure, shortened: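 Isolated rat uterus in medium containing no Mg2+. USP posterior pituitary reference standard used as agonist. In vitro pA2 values were derived as in Bankowski et al.; means ± SE.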

Rattus norvegicus [3] = organism: Rattus norvegicus; experiment: Antidiuretic activity was evaluated for the compound in rats under ethanol anesthesia; antagonist; assay type: functional, Urine
Procedure, shortened: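 Rats under ethanol anesthesia, with USP posterior pituitary reference standard as agonist. Each peptide was given at a high and a low dose, bracketing the dose that cuts the response to 2x units of agonist to the 1x-unit response. Effective dose (nmol/kg) was interpolated on a log scale. In vivo pA2 = −log(effective dose / 67 mL/kg). Means ± SE of at least four estimates.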

Rattus norvegicus [4] = experiment: In vivo anti-vasopressor activity measured as the negative logarithm of the effective dose / the estimated volume of distribution (67 mL/kg); assay type: ADME, organism-based; details: read-out: pA2 (converted)
Procedure, shortened: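 Rats treated with phenoxybenzamine under urethane anesthesia. Pressor responses to the USP posterior pituitary standard were given intravenously. Effective dose (nmol/kg) was interpolated on a log scale; means ± SE of at least four estimates. pA2 = −log(effective dose / 67 mL/kg).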

Rattus norvegicus [5] = experiment: In vivo antidiuretic activity in rats under ethanol anesthesia.; assay type: functional, Urine
Procedure, shortened: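 Rats under ethanol anesthesia, with the USP posterior pituitary reference standard as reference. Agonistic activity is expressed in units per milligram.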

CCOc1ccc(C[C@@H]2NC(=O)CC3(CCCCC3)SSC[C@@H](C(=O)N3CCC[C@H]3C(=O)N[C@@H](CCCN=C(N)N)C(=O)NCC(N)=O)NC(=O)[C@H](CC(N)=O)NC(=O)[C@H](C(C)C)NC(=O)[C@H](Cc3ccccc3)NC2=O)cc1 (Y(Et)FVNCPRG-NH2; linker N-5 via X2)
Kb (Rattus norvegicus [1]): 87.1 nM
Kb (Rattus norvegicus [2]): 9.55 nM
Activity (Rattus norvegicus [3]): 7.1 mg

CCOc1ccc(C[C@@H]2NC(=O)CC3(CCCCC3)SSC[C@@H](C(=O)N3CCC[C@H]3C(=O)N[C@H](CCCN=C(N)N)C(=O)NCC(N)=O)NC(=O)[C@H](CC(N)=O)NC(=O)[C@H](C(C)C)NC(=O)[C@H](Cc3ccccc3)NC2=O)cc1 (Y(Et)FVNCP[dR]G-NH2; linker N-5 via X2)
Kb (Rattus norvegicus [4]): 6.92 nM
Activity (Rattus norvegicus [3]): 7.57 mg

COc1ccc(C[C@@H]2NC(=O)CC3(CCCCC3)SSC[C@@H](C(=O)N3CCC[C@H]3C(=O)NC(CCCN=C(N)N)C(=O)NCC(N)=O)NC(=O)[C@H](CC(N)=O)NC(=O)[C@H](CCC(N)=O)NC(=O)[C@H](Cc3ccccc3)NC2=O)cc1 (stereo in doubt)
Activity (Rattus norvegicus [5]): 0.23 units/mg
Kb (Rattus norvegicus [1]): 15.5 nM
Kb (Rattus norvegicus [2]): 28.2 nM
Kb (Rattus norvegicus [4]): 3.89 nM

From ChEMBL document CHEMBL1122821, “Synthesis and some pharmacological properties of 18 potent O-alkyltyrosine-substituted antagonists of the vasopressor responses to arginine-vasopressin” (J Med Chem, 1985)
